The record followed here is ChEMBL document CHEMBL1153932, “Hybrid alpha-bromoacryloylamido chalcones. Design, synthesis and biological evaluation” (Bioorg Med Chem Lett, 2009).

The test system of data set [1] is CCRF-CEM. In words: Antiproliferative activity against human CEM cells after 48 hrs by Coulter counting analysis. Format: cell-based.
In data set [2] the test system is L1210. The data set can be described thus: Antiproliferative activity against mouse L1210 cells after 48 hrs by Coulter counting analysis. The class given is functional, cell-based. The settings on record: L1210, 48 h.
In data set [3] the test system is K562. In words: Cell cycle arrest in human K562 cells assessed as accumulation at G2-M phase at IC75 after 72 hrs using propidium iodide staining by flow cytometry. Format: functional. A digest of the protocol:
(§1)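 K562 cells were cultured 72 h with or without compound, then stained with propidium iodide and analysed by flow cytometry. The proportions of cells in sub-G1, G0–G1, S and G2-M were read from DNA histograms and compared with untreated controls.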

For data set [4], the system named is K562. The data set can be described thus: Cell cycle arrest in human K562 cells assessed as accumulation at G0-G1 phase at IC75 after 72 hrs using propidium iodide staining by flow cytometry. The class given is functional. In a few lines:
as §1

Data set [5] relates to HeLa. In words: Antiproliferative activity against human HeLa cells after 48 hrs by Coulter counting analysis. The class given is functional, cell-based.
Data set [6] concerns K562. The data set can be described thus: Cell cycle arrest in human K562 cells assessed as accumulation at S phase at IC75 after 72 hrs using propidium iodide staining by flow cytometry. The class given is functional. A digest of the protocol:
as §1
In general terms: In flow cytometry, cells or beads pass a laser one at a time.

In data set [7] the test system is K562. The data set can be described thus: Cell cycle arrest in human K562 cells assessed as accumulation at subG1 phase at IC75 after 72 hrs using propidium iodide staining by flow cytometry. The class given is functional. A digest of the protocol:
as §1

A short description of data set [8]: Inhibition of bovine brain tubulin polymerization. Set-up: species or system Bos taurus.
Data set [9] is described as follows: Solubility of the compound. The class given is physicochemical.
Data set [10] concerns FM3A. The data set can be described thus: Antiproliferative activity against mouse FM3A cells after 48 hrs by Coulter counting analysis. The class given is functional, cell-based.
Data set [11] relates to MOLT-4. The data set can be described thus: Antiproliferative activity against human MOLT4 cells after 48 hrs by Coulter counting analysis. Format: functional, cell-based. The note with it: MOLT-4, 48 h.
Data set [12] relates to K562. In words: Antiproliferative activity against human K562 cells after 48 hrs by Coulter counting analysis. Format: functional, cell-based. The settings on record: K562, 48 h.
The subject of data set [13] is K562. The data set can be described thus: Induction of apoptosis in human K562 cells assessed as phosphatidylserine externalization up to 3 uM after 48 hrs using annexin-V-FITC staining by flow cytometry. The class given is functional, cell-based.
Data set [14] concerns K562. The data set can be described thus: Induction of apoptosis in human K562 cells assessed as phosphatidylserine externalization up to 3 uM after 24 hrs using annexin-V-FITC staining by flow cytometry. The class given is functional, cell-based.
The species named for data set [15] is Bos taurus. The data set can be described thus: Displacement of [3H]colchicine from bovine brain tubulin at 50 uM.
For data set [16], the system named is K562. In words: Induction of apoptosis in human K562 cells assessed as caspase 3 activation at 1.25 uM after 48 hrs by flow cytometry. Format: functional, cell-based. In a few lines:
(§2)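 K562 cells were treated with compound for 24 h and 48 h, then harvested. Cells were stained with a FITC-conjugated monoclonal antibody against the active fragment of human caspase-3 and analysed by flow cytometry against untreated controls.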

Data set [17] has as its system K562. The data set can be described thus: Induction of apoptosis in human K562 cells assessed as caspase 3 activation at 1.25 uM after 24 hrs by flow cytometry. Format: functional, cell-based. In a few lines: as §2
The test system of data set [18] is K562. The data set can be described thus: Induction of apoptosis in human K562 cells assessed as caspase 3 activation at 0.6 uM after 48 hrs by flow cytometry. Format: functional, cell-based. In a few lines: as §2
Data set [19] deals with K562. The data set can be described thus: Induction of apoptosis in human K562 cells assessed as caspase 3 activation at 0.6 uM after 24 hrs by flow cytometry. Format: functional, cell-based. A digest of the protocol: as §2
Data set [20] relates to K562. The data set can be described thus: Induction of apoptosis in human K562 cells assessed as increase in mitochondrial mass at […] after 48 hrs using 10-N-nonyl acridine orange staining by flow cytometry. Format: functional, cell-based.
Data set [21] deals with K562. In words: Induction of apoptosis in human K562 cells assessed as phosphatidylserine externalization at 0.2 uM after 3 days using annexin-V-FITC staining by flow cytometry. The class given is functional, cell-based.

Usually IC50 stands for the midpoint of a concentration-inhibition curve. Usually IC75 stands for the concentration at which the effect reaches the 75% level. Low values mean an effect from little substance, high ones a need for much substance. What is called inhibition is how much of the control response was suppressed. A higher inhibition goes with a response far below the control.

The structures appear in SMILES notation. The source made the active and inactive calls. No cut-off for these calls is given here.

Regarding `C=C(Br)C(=O)Nc1ccc(C(=O)/C=C/c2ccccc2)cc1`, the IC50 in data set [1] was 1500 nM; in [2], 880 nM; in data set [5] it was 960 nM; in data set [8], above 40 µM; in data set [10] it was 690 nM; in [11], 500 nM. Further, the Activity is recorded as 13% in [3], 23% in data set [4], 16.4% in data set [6] and 47.6% in [7]. The solubility entry in data set [9] was “Insoluble”. The IC75 in [12] came out at 2.77 µM.

As for `C=C(Br)C(=O)Nc1ccc(/C=C/C(=O)c2cccs2)cc1`, the IC50 is 730 nM in data set [1]; 250 nM in data set [2]; 340 nM in [5]; above 40 µM in [8]; 520 nM in data set [10]; 550 nM in data set [11]. Moreover, the Activity in data set [3] is listed as 17%; in [4], 17%; in data set [6], 23.2%; in [7], 42.8%. Moreover, in [9], the solubility entry is “Insoluble”. For the same molecule, the IC75 in data set [12] is 0.82 µM.

Regarding `C=C(Br)C(=O)Nc1ccc(C(=O)/C=C/c2ccc(N(C)C)cc2)cc1`, the IC50 was determined as 1500 nM in data set [1]; 1900 nM in data set [2]; 610 nM in data set [5]; 2800 nM in [10]; 1300 nM in [11]. The outcome in data set [13] and in data set [14] was Active.

Take `C=C(Br)C(=O)Nc1ccc(C(=O)/C=C/c2ccccc2OC)cc1`: the IC50 in data set [1] came out at 580 nM; in data set [2], 1700 nM; in [5], 1300 nM; in data set [8], 8.3 µM; in data set [10], 370 nM; in data set [11], 240 nM. For the same molecule, in data set [15], the inhibition is 37%. In addition, the Activity in data set [3] is reported as 3.9%; in data set [4], 6.4%; in data set [6], 6.3%; in [7] it was 83.4%. Besides, in [9], the solubility result is recorded as “Insoluble”. The molecule further displayed an IC75 in [12] of 2.94 µM.

In the case of `C=C(Br)C(=O)Nc1ccc(/C=C/C(=O)c2ccc(Br)cc2)cc1`, the IC50 in data set [1] is 990 nM; in data set [2], 620 nM; in data set [5], 1000 nM; in data set [8], above 40 µM; in data set [10], 1100 nM; in [11], 680 nM. Besides, the Activity in data set [3] is 16.2%; in [4], 35.9%; in [6], 27.5%; in data set [7] it was 20.4%. The solubility result in [9] is on record as “Insoluble”. Also, in data set [12], the 75% effect level (IC75) was put at 0.84 µM.

For `C=C(Br)C(=O)Nc1ccc(/C=C/C(=O)c2ccc(OCC)cc2)cc1`, the IC50 in data set [1] was 750 nM; in data set [2], 240 nM; in data set [5], 750 nM; in [8], above 40 µM; in data set [10], 680 nM; in data set [11], 610 nM. For the same molecule, the result in [16], in [17], in data set [18], in data set [19] and in data set [20] was Active. For the same molecule, the Activity worked out at 11.6% in data set [3], 16.5% in [4], 19.6% in data set [6] and 52.3% in data set [7]. For the same molecule, the solubility result in [9] is given as “Insoluble”. Besides, in data set [12], the IC75 was 0.85 µM.

For `COc1ccc(C(=O)/C=C/c2ccc(N)cc2)cc1`, the IC50 amounted to 37000 nM in data set [1]; 160000 nM in data set [2]; 98000 nM in data set [5]; 282000 nM in data set [10]; 19000 nM in [11].

For `C=C(Br)C(=O)Nc1ccc(C(=O)/C=C/c2cccc(OC)c2)cc1`, the IC50 is 1800 nM in data set [1]; 1100 nM in [2]; 500 nM in [5]; 1800 nM in data set [10]; 1100 nM in data set [11].

As for `C=C(Br)C(=O)Nc1ccc(/C=C/C(=O)c2ccc(F)cc2)cc1`, the IC50 is 1100 nM in data set [1]; 1600 nM in [2]; 1400 nM in data set [5]; 1200 nM in data set [10]; 660 nM in data set [11].

`Nc1ccc(/C=C/C(=O)c2cccs2)cc1`: the IC50 in data set [1] is 27000 nM; in data set [2] it was 87000 nM; in data set [5] it was 15000 nM; in data set [10], 123000 nM; in data set [11], 13000 nM.

For `C=C(Br)C(=O)Nc1ccc(/C=C/C(=O)c2cccc3ccccc23)cc1`, the IC50 in [1] amounted to 3100 nM; in [2], 1100 nM; in data set [5], 2000 nM; in data set [10], 2400 nM; in [11], 2100 nM.

In the case of `C=C(Br)C(=O)Nc1ccc(/C=C/C(=O)c2ccc(C)cc2)cc1`, the IC50 was found to be 1800 nM in data set [1]; 1900 nM in data set [2]; 2100 nM in data set [5]; 2100 nM in data set [10]; 1700 nM in data set [11].

Take `COc1cc(C(=O)/C=C/c2ccc(N)cc2)cc(OC)c1OC`: the IC50 in data set [1] was 2500 nM; in data set [2] it was 14000 nM; in data set [5] it was 1900 nM; in data set [10], 36000 nM; in data set [11] it was 1500 nM.

Regarding `C=C(Br)C(=O)Nc1ccc(C(=O)/C=C/c2ccc(OC)c(OC)c2OC)cc1`, the IC50 in data set [1] was 840 nM; in [2] it was 630 nM; in [5], 510 nM; in data set [8], above 40 µM; in data set [10], 530 nM; in [11], 680 nM. In data set [12], this molecule yielded an IC50 of 200 nM. The Activity in data set [3] amounted to 13.6%; in data set [4], 13.7%; in [6], 14.9%; in data set [7] it was 57.8%. The outcome in [21] was Active. For the same molecule, the solubility entry in data set [9] is “Insoluble”. The molecule also displayed an IC75 in data set [12] of 0.71 µM.

In the case of `C=C(Br)C(=O)Nc1ccc(C(=O)/C=C/c2cccc(OC)c2OC)cc1`, the half-maximal inhibitory concentration (IC50) in data set [1] is 710 nM; in [2] it was 1100 nM; in data set [5], 380 nM; in [8], above 40 µM; in [10], 550 nM; in [11], 490 nM. The Activity in data set [3] came to 14.1%; in data set [4], 22.3%; in [6] it was 15.2%; in [7], 48.4%. In addition, in data set [9], the solubility entry was “Insoluble”. Also, the IC75 in data set [12] turned out to be 0.64 µM.

Take `C=C(Br)C(=O)Nc1ccc(C(=O)/C=C/c2ccc(OC)cc2)cc1`: the IC50 is 1100 nM in [1]; 900 nM in [2]; 310 nM in data set [5]; above 40 µM in [8]; 1000 nM in [10]; 610 nM in [11]. Further, the Activity in [3] is listed as 9.2%; in data set [4], 11%; in data set [6], 11.6%; in data set [7], 68.2%. The solubility entry in data set [9] is recorded as “Insoluble”. Further, the IC75 in data set [12] was determined as 1.14 µM.

Take `C=C(Br)C(=O)Nc1ccc(/C=C/C(=O)c2ccc(I)cc2)cc1`: the IC50 in data set [1] was determined as 4000 nM; in data set [2], 3400 nM; in data set [5], 7700 nM; in data set [10], 8300 nM; in [11] it was 2800 nM.
